From ChEMBL document CHEMBL1142556, “cis-parthenolid-9-one from Anvillea garcinii” (2000)
Converted amounts (≈) assume the structure as drawn.

What was measured:
[1] = Cytotoxicity against human leukemia cells; assay type: functional, Leukemia cell; settings: for EC50: Homo sapiens, Leukemia cell, read-out: ED50 (the source's name)
Method in brief: (§1)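 Tested in vitro by the National Cancer Institute screen. Values are averages over each cell-line subpanel. Potency is reported two ways: C50, the half-maximal effective dose in μmol/L, and ED50, the dose that inhibits net cell growth to 50% of control growth in μg/mL.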

[2] = Cytotoxicity against human lung cancer cells; assay type: functional, Cancer cell lines; settings: for EC50: Homo sapiens, Cancer cell lines, read-out: ED50 (the source's name); method in brief: as §1
[3] = Cytotoxicity against human colon cancer cells; assay type: functional, Cancer cell lines; settings: for EC50: Homo sapiens, Cancer cell lines, read-out: ED50 (the source's name); method in brief: as §1
[4] = Cytotoxicity against human central nervous system cancer cells; assay type: functional, Cancer cell lines; settings: for EC50: Homo sapiens, Cancer cell lines, read-out: ED50 (the source's name); method in brief: as §1
[5] = Cytotoxicity against human melanoma cells; assay type: functional, Melanoma cell; settings: for EC50: Homo sapiens, Melanoma cell, read-out: ED50 (the source's name); method in brief: as §1
[6] = Cytotoxicity against human ovarian cancer cells; assay type: functional, Cancer cell lines; settings: for EC50: Homo sapiens, Cancer cell lines, read-out: ED50 (the source's name); method in brief: as §1
[7] = Cytotoxicity against human renal cancer cells; assay type: functional, Cancer cell lines; settings: for EC50: Homo sapiens, Cancer cell lines, read-out: ED50 (the source's name); method in brief: as §1
[8] = Cytotoxicity against human prostate cancer cells; assay type: functional, Cancer cell lines; settings: for EC50: Homo sapiens, Cancer cell lines, read-out: ED50 (the source's name); method in brief: as §1
[9] = Cytotoxicity against human breast cancer cells; assay type: functional, Cancer cell lines; settings: for EC50: Homo sapiens, Cancer cell lines, read-out: ED50 (the source's name); method in brief: as §1

| Structure (SMILES) | C50 [1] [µmol/L] | EC50 [1] [µg/mL] | C50 [2] [µmol/L] | EC50 [2] [µg/mL] | C50 [3] [µmol/L] | EC50 [3] [µg/mL] | C50 [4] [µmol/L] | EC50 [4] [µg/mL] | C50 [5] [µmol/L] | EC50 [5] [µg/mL] | C50 [6] [µmol/L] | EC50 [6] [µg/mL] | C50 [7] [µmol/L] | EC50 [7] [µg/mL] | C50 [8] [µmol/L] | EC50 [8] [µg/mL] | C50 [9] [µmol/L] | EC50 [9] [µg/mL] |
| --- | --- | --- | --- | --- | --- | --- | --- | --- | --- | --- | --- | --- | --- | --- | --- | --- | --- | --- |
| C=C1C(=O)O[C@H]2[C@H]1CC(=O)/C(C)=C/CC[C@@]1(C)O[C@@H]21 | 0.08 | 0.02 (≈ 0.0762 µM) | 1.8 | 0.47 (≈ 1.79 µM) | 0.32 | 0.08 (≈ 0.305 µM) | 2.9 | 0.76 (≈ 2.9 µM) | 0.57 | 0.15 (≈ 0.572 µM) | 1.4 | 0.37 (≈ 1.41 µM) | 0.41 | 0.11 (≈ 0.419 µM) | 2.2 | 0.57 (≈ 2.17 µM) | 0.6 | 0.16 (≈ 0.61 µM) |
| C=C1C(=O)O[C@H]2[C@H]1CC(=O)/C(C)=C\CC[C@@]1(C)O[C@@H]21 | 1.94 | 0.51 (≈ 1.94 µM) | 13.4 | 3.51 (≈ 13.4 µM) | 7.3 | 1.91 (≈ 7.28 µM) | 17.1 | 4.47 (≈ 17 µM) | 10.6 | 2.77 (≈ 10.6 µM) | 11.9 | 3.13 (≈ 11.9 µM) | 8.05 | 2.11 (≈ 8.04 µM) | 14.4 | 3.77 (≈ 14.4 µM) | 9.81 | 2.57 (≈ 9.8 µM) |
